According to ChEMBL document CHEMBL1153438, “Synthesis and biological evaluation of novel conjugates of podophyllotoxin and 5-FU as antineoplastic agents” (Bioorg Med Chem, 2009):
pIC50: −log10 of the molar value. Calls of active or inactive are those of the source. No cut-off for these calls is given here.

What was measured:
AGS = assay: Cytotoxicity against human AGS cells after 72 hrs by SRB method; format: functional, cell-based
How it was run: (§1)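 SRB assay in AGS and A549 solid tumour cells. Cells were seeded at 6000–10,000 per well, then exposed in triplicate to a concentration gradient for 72 h at 37 °C. IC50 was read from the dose–response curve as the average of triplicates.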

A549 = assay: Cytotoxicity against human A549 cells after 72 hrs by SRB method; format: functional, cell-based; details: A549, 72 h; how it was run: as §1
[1] = Octanol-water partition coefficient, log P of the compound; format: physicochemical
How it was run: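 Octanol–water partition coefficient; each reported P is the average of three measurements.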

K562 = assay: Cytotoxicity against human K562 cells after 48 hrs by MTT assay; format: functional, cell-based; details: K562, 48 h
How it was run: (§2)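 MTT assay in HL-60 and K562 leukemia cells. Cells were seeded at 6000–10,000 per well, then treated in triplicate with a concentration gradient for 48 h at 37 °C. IC50 was taken from the dose–response curve as the average of triplicates.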

HL-60 = assay: Cytotoxicity against human HL60 cells after 48 hrs by MTT assay; format: functional, cell-based; details: HL-60, 48 h; how it was run: as §2
[2] = Stability at pH 7.4 PBS at 1 ug/ml within 8 hrs; format: physicochemical; details: buffer, pH 7.4, 8 h
How it was run: (§3)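 Compound (100 µg/mL stock in acetonitrile, 1.0 mL) was added to 4.0 mL preincubated human plasma, mouse plasma or pH 7.4 phosphate buffer and held at 37 °C. Protein was precipitated with cold acetonitrile and the sample centrifuged. Supernatant was analysed by C18 HPLC with CH3CN/H2O 45:55 at 1.0 mL/min.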

Plasma [3] = assay: Metabolic stability in human plasma at 1 ug/ml within 24 hrs; format: ADME, cell-free; how it was run: as §3
Plasma [4] = assay: Metabolic stability in mouse plasma at 1 ug/ml after 2 hrs; format: ADME, cell-free; how it was run: as §3
Calf thymus DNA = assay: Binding affinity to calf thymus DNA after 24 hrs by circular dichroism; format: nucleic-acid assay; details: Bos taurus
How it was run: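 CT DNA dissolved and annealed in 10 mM PBS pH 7.2, then mixed with compound at 0, 10, 20 or 50 µg/mL. Mixtures were incubated 24 h at 37 °C in the dark. CD spectra were recorded from 200–320 nm in 1 cm quartz cells, with compound-only solutions in PBS as blanks.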

[5] = Stability at pH 7.4 PBS at 1 ug/ml after 8 hrs; format: physicochemical; details: buffer, pH 7.4, 8 h; how it was run: as §3

Row | Structure (SMILES) | pIC50 (AGS) | pIC50 (A549) | logP [1] | pIC50 (K562) | pIC50 (HL-60) | Stability [2] | Stability (Plasma [3]) | Stability (Plasma [4]) | Activity (Calf thymus DNA) | Stability [5]
1 | COc1cc([C@@H]2c3cc4c(cc3[C@@H](N[C@@H](Cc3ccccc3)C(=O)OCCCn3cc(F)c(=O)[nH]c3=O)[C@H]3COC(=O)[C@H]23)OCO4)cc(OC)c1O | 4.63 | 6.32 | 0.65 | 5.24 | 6.51 |  |  |  |  | 
2 | COc1cc([C@@H]2c3cc4c(cc3[C@@H](N[C@@H](Cc3ccccc3)C(=O)OCCCCCn3cc(F)c(=O)[nH]c3=O)[C@H]3COC(=O)[C@H]23)OCO4)cc(OC)c1O | 4.41 | > 8.00 | 0.29 | 4.88 | 7.40 | Stable | Stable | Unstable | Active | Unstable
3 | CC[C@H](C)[C@H](N[C@@H]1c2cc3c(cc2[C@@H](c2cc(OC)c(O)c(OC)c2)[C@H]2C(=O)OC[C@@H]21)OCO3)C(=O)OCCCn1cc(F)c(=O)[nH]c1=O | 4.25 | 6.74 | 0.59 | 5.29 | 6.62 |  |  |  |  | 
4 | COc1cc([C@@H]2c3cc4c(cc3[C@@H](N[C@@H](CCSC)C(=O)OCCCn3cc(F)c(=O)[nH]c3=O)[C@H]3COC(=O)[C@H]23)OCO4)cc(OC)c1O | 4.61 | 6.54 | 0.23 | 5.06 | 6.00 |  |  |  |  | 
5 | COc1cc([C@@H]2c3cc4c(cc3[C@@H](N[C@H](C(=O)OCCCn3cc(F)c(=O)[nH]c3=O)C(C)C)[C@H]3COC(=O)[C@H]23)OCO4)cc(OC)c1O | 4.20 | 5.72 | 0.34 | 4.87 | 5.24 |  |  |  |  | 
6 | O=c1[nH]cc(F)c(=O)[nH]1 [FLUOROURACIL] | < 4.00 |  |  | < 4.00 |  |  |  |  |  | 
7 | COc1cc([C@@H]2c3cc4c(cc3[C@@H](N[C@@H](CC(C)C)C(=O)OCCCCCn3cc(F)c(=O)[nH]c3=O)[C@H]3COC(=O)[C@H]23)OCO4)cc(OC)c1O | 4.63 | 6.28 | 0.51 | 5.22 | 6.51 |  |  |  |  | 
8 | COc1cc([C@@H]2c3cc4c(cc3[C@@H](N[C@@H](CC(C)C)C(=O)OCCCCn3cc(F)c(=O)[nH]c3=O)[C@H]3COC(=O)[C@H]23)OCO4)cc(OC)c1O | 4.46 | > 8.00 | 0.35 | 5.28 | 6.14 |  |  |  |  | 
9 | COc1cc([C@@H]2c3cc4c(cc3[C@@H](N[C@H](C(=O)OCCCn3cc(F)c(=O)[nH]c3=O)[C@@H](C)O)[C@H]3COC(=O)[C@H]23)OCO4)cc(OC)c1O | 3.85 | 5.16 | -0.12 | 4.51 | 4.63 |  |  |  |  | 
10 | COc1cc([C@@H]2c3cc4c(cc3[C@@H](N[C@@H](C)C(=O)OCCCn3cc(F)c(=O)[nH]c3=O)[C@H]3COC(=O)[C@H]23)OCO4)cc(OC)c1O | 4.39 | 5.59 | -0.07 | 4.71 | 4.65 |  |  |  |  | 
11 | COc1cc([C@@H]2c3cc4c(cc3[C@@H](N[C@@H](CC(C)C)C(=O)OCCCn3cc(F)c(=O)[nH]c3=O)[C@H]3COC(=O)[C@H]23)OCO4)cc(OC)c1O | 4.23 | 8.00 | 0.33 | 5.02 | 6.89 |  |  |  |  | 
12 | COc1cc([C@@H]2c3cc4c(cc3[C@@H](N[C@@H](Cc3ccccc3)C(=O)OCCCCn3cc(F)c(=O)[nH]c3=O)[C@H]3COC(=O)[C@H]23)OCO4)cc(OC)c1O | 4.63 | 6.52 | 0.43 | 5.04 | 6.38 |  |  |  |  | 
13 | COc1cc([C@@H]2c3cc4c(cc3[C@H](O)[C@H]3COC(=O)[C@H]23)OCO4)cc(OC)c1OC [PODOFILOX] | 4.29 | 5.13 | 0.69 | < 4.00 | 5.56 |  |  |  |  | 
14 | COc1cc([C@@H]2c3cc4c(cc3[C@@H](N[C@@H](Cc3ccc(O)cc3)C(=O)OCCCn3cc(F)c(=O)[nH]c3=O)[C@H]3COC(=O)[C@H]23)OCO4)cc(OC)c1O | 3.94 | 4.66 | 0.07 | 4.54 | 4.58 |  |  |  |  | 
